# Only some compounds are listed: those with a hit (about 3.7% of all), similar ones and a draw of the others.
# KCNK3 block = human KCNK3 channel inhibitors, primary screen, CHO cells, FluxOR thallium flux, B-score; FluxOR fluorescence; active compounds read low; B-score at 10 µM; Potassium channel subfamily K member 3 (Homo sapiens), O14649; hit rate 0.84% among 340,000; AID 602410, 2012;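 active = B-score under library mean minus 4 SD, starting fluorescence ratio at most library mean plus 5 SD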;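 note: more negative B-score means stronger inhibition of thallium flux through KCNK3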
# KCNQ1 inh = inhibitors of human KCNQ1 channel, primary screen, cell-based, thallium flux, high-throughput. Potassium voltage-gated channel subfamily KQT member 1 (Homo sapiens), P51787. hit rate 1.3% among 310,000. CHO-K1 KCNQ1, FluxOR thallium flux fluorescence; active compounds read high. B-score at 10 µM. AID 2642, 2010;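 active = compounds whose thallium flux B-score, printed positive for inhibition, exceeds three library SD while starting fluorescence stays within three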;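 note: channel opened by potassium depolarization with thallium stimulus after 20 min compound exposure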
# Target sequence (P51787 whole entry, looked up): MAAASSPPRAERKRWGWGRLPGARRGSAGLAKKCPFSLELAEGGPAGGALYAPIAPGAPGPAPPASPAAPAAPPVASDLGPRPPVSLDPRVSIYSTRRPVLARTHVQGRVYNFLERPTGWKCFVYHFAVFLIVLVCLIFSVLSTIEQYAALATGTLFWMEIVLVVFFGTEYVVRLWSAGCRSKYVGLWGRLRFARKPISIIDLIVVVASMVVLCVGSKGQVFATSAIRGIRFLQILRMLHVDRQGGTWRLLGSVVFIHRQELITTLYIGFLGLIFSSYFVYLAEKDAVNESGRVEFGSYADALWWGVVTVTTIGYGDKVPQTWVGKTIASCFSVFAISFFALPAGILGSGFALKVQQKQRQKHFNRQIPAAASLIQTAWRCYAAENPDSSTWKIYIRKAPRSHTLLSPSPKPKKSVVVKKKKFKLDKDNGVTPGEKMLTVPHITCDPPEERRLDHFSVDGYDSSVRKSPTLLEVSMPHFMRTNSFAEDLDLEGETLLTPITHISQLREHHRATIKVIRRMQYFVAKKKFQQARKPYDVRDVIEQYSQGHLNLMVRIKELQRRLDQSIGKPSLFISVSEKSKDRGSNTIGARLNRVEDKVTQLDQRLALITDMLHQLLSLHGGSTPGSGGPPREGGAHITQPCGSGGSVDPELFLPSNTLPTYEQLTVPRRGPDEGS
# KCNK9 inh = KCNK9 potassium channel inhibitors, primary screen, HEK293 cells, thallium flux; Potassium channel subfamily K member 9 (Homo sapiens), Q9NPC2; FluxOR thallium flux fluorescence; active compounds read low; B-score at 10 µM; hit rate 1.2% among 310,000;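 active = ratio B-score over 3 SD below the library mean, with starting fluorescence within 5 SD of its mean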;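 note: negative B-score means less thallium flux so channel inhibition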
# Kir21 inh = inhibitors of mouse Kir2.1 inward-rectifier potassium channel; B-score at 10 µM; Inward rectifier potassium channel 2 (Mus musculus), P35561; HEK293-Kir2.1, FluxOR thallium flux fluorescence; active compounds read low; hit rate 0.85% among 310,000;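 active = fluorescence ratio B-score at or below minus 3 SD of library scores, with starting-brightness B-score within 2 SD, cut at about -4.2 in these data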;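 note: channel flux triggered by added potassium and thallium sulfate stimulus; B-score of peak minus minimum fluorescence over baseline after thallium stimulus; more negative B-score means stronger Kir2.1 block with less thallium influx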
# hERG rescue = hERG rescue from dofetilide block, primary screen, cell-based, CHO-hERG, FluxOR thallium flux, dofetilide IC70; Voltage-gated inwardly rectifying potassium channel KCNH2 (Homo sapiens), Q12809; dofetilide IC70 present; activation (rescue from dofetilide block), less the hit threshold, % at 10 µM; hit rate 0.51% among 310,000; AID 1511, 2009;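 active = activation above the mean of controls blocked by dofetilide plus 5 SD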;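 note: thallium influx through hERG after potassium depolarization seen as dye fluorescence rise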
# KCNQ1 pot = potentiators or activators of KCNQ1 channel, primary screen, cell-based, thallium flux, high-throughput; Potassium voltage-gated channel subfamily KQT member 1 (Homo sapiens), P51787; CHO-K1 KCNQ1, thallium flux FluxOR fluorescence; active compounds read high; B-score at 10 µM; hit rate 0.35% among 310,000;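 active = fluorescence ratio B-score, a plate-corrected score, at least three library SD, with initial intensity B-score within 5 SD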
#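 System: Stable KCNQ1 CHO-K1 line | Incubation: 90 min dye loading and 20 min compound exposure, both at room temperature | Measure: Ratio B score | Medium: Assay buffer for compound exposure, DMSO matched across wells | Compound dosing: Single-concentration screen | Probe or stimulus: K+/Tl+ depolarizing stimulus | Measured by: Kinetic FluxOR fluorescence, 10 s baseline plus 110 s post-stimulus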
# An asterisk follows results filed as active; i = inactive; x = no result shown.
SMILES,KCNK3 block,KCNQ1 inh,KCNK9 inh,Kir21 inh,hERG rescue,KCNQ1 pot
CC(=O)NC(c1ccc2ccccc2c1)c1ccc2cccnc2c1O (centres undefined),i,i,i,-1.4,-3,i
C=CCN1C=CC(=CC=C(C#N)C#N)C=C1,i,7*,i,-3.1,-11,i
COCCNC(=S)N1CCc2cc(OC)c(OC)cc2C1c1cccs1 (centres undefined),i,i,i,-0.48,-12,i
N#C/C(=C\c1ccc(N2CCOCC2)o1)C(=O)NC1CCCCC1,i,9*,i,-6.6,-26,i
O=C1CCCC2=C1C(c1ccc(O)cc1)c1c(ccc3ccccc13)N2 (centres undefined),i,i,i,2.1,1,i
COc1cc(/C=C2/SC(=S)N(CC(=O)O)C2=O)ccc1OCC(=O)Nc1ccc(C)c(C)c1,i,i,i,1.2,19*,i
COC(=O)c1ccccc1NC(=O)Cn1cnc2ccc(S(=O)(=O)N3CCC(C)CC3)cc2c1=O,i,i,i,1.4,-1,i
CCOC(=O)c1c(C(C)(C)C)oc2ccc(OCC#N)cc12,i,6*,i,0.48,-7,i
COc1ccc(-c2ccccc2NC(=O)C2CCCN(Cc3ccc(C)o3)C2)cc1 (centres undefined),i,i,i,-0.58,-6,i
COc1ccc(-c2[nH]c(-c3ccc(C(=O)O)cc3)nc2-c2ccccc2)cc1,i,i,i,-0.09,-10,i
CC(C)CC(=O)NC(Nc1ccccc1F)C(Cl)(Cl)Cl (centres undefined),i,i,i,-2.5,-6,i
COc1ccccc1C(c1nnnn1Cc1ccccc1)N1CCN(c2nc3ccccc3s2)CC1 (centres undefined),i,i,i,0.09,-7,i
CC(C)(C)S(=O)(=O)N1Cc2cc(=O)n(Cc3ccccc3)c(CCO)c2[C@H]1CCO,i,x,x,x,x,x
O=S(=O)(c1ccc(Cl)cc1)N1CCCc2ccccc21,i,i,i,-4.6*,-7,i
CN(C(=O)Cn1cnc([N+](=O)[O-])n1)C1CCCCC1,i,i,i,-0.79,-6,i
O=C(O)Cn1cc(C(=O)c2cccs2)c2ccccc21,i,i,i,2.5,-9,i
CCOC(=O)CSc1ccc(S(=O)(=O)N(C)C2CCCCC2)cc1[N+](=O)[O-],-10*,i,i,-0.15,-4,i
O=C(NNC(=O)c1cc(-c2cccnc2)nc2ccccc12)Nc1ccc(Cl)cc1,i,12*,i,-0.85,-40,i
Cc1cc(C)c(OCC(=O)Nc2cccc(NC(=O)c3ccco3)c2)c(Br)c1,i,i,-7.9*,-0.15,-10,i
COc1ccccc1-c1nc2cc3ccccc3cc2nc1-c1ccccc1,i,9*,i,-0.68,-7,i
CCCCOP(=O)(OCCCC)C(Nc1ccc(C(=O)OCC)cc1)c1ccncc1 (centres undefined),i,6*,i,0.29,-11,i
O=C1c2cccc3c([N+](=O)[O-])ccc(c23)C(=O)N1O,i,8*,i,-3.4,-23,i
O=C1CC(c2ccco2)CC(O)=C1C=Nc1cc(Cl)ccc1O (centres undefined),i,6*,i,0.88,-17,i
S=C(Nc1ccccc1Oc1ccccc1)Nc1cccc(Cl)c1Cl,i,i,i,-4.3,-8,i
NC(=O)c1ccc(SCC(=O)NC2CCCCC2)c([N+](=O)[O-])c1,i,i,i,-0.59,-7,i
SMILES,KCNK3 block,KCNQ1 inh,KCNK9 inh,Kir21 inh,hERG rescue,KCNQ1 pot
CCc1ccc(NC(=O)c2c(C(=O)Nc3ccccc3)sc3nc(C)cc(=O)n23)cc1,i,i,i,-0.17,-10,i
CCC1(c2ccccc2)SC(=O)NC1=O (centres undefined),i,x,x,x,x,x
Cc1ccc(NC(=O)Nc2cccn(Cc3c(F)cccc3Cl)c2=O)cc1,i,i,i,0.29,-12,i
COc1ccc(NC(=O)COC(=O)c2cc(C)oc2C)cc1OC,i,x,x,x,x,x
CN(c1ccccc1)S(=O)(=O)c1cccc(NC(=O)CSc2nccc(=O)[nH]2)c1,-9.8*,x,x,x,x,x
Cc1c(C(=O)c2no[n+]([O-])c2C(=O)c2cnn(C)c2C)cnn1C,i,6*,i,-0.01,-9,i
Oc1ccccc1CC=NC1CCCCC1,i,x,x,x,x,x
COc1cccc(C(=O)NNC(=O)C(=O)Nc2ccc(C)c(Cl)c2)c1,i,i,i,-0.02,31*,35*
COc1ccc(N2CCN(C(=O)CCCn3nnnc3CN3CCOCC3)C(C)C2)cc1 (centres undefined),i,i,i,-1.1,-11,i
CC(C)Cn1c(N)c(C(=O)COC(=O)c2c(O)c(Cl)cc(Cl)c2Cl)c(=O)n(C)c1=O,-10*,x,x,x,x,x
CCOC(=O)C1=C(CSc2nc3c(cc2C#N)CN(C)CC3)OC(N)=C(C#N)C1c1ccc(Cl)cc1 (centres undefined),i,i,i,0.38,-7,i
CSCCC(NC(=O)COc1ccccc1)C(=O)N1CCN(c2ccccc2F)CC1 (centres undefined),i,i,i,1.3,-5,i
C=CCN1C(=O)S/C(=C/c2ccc(Sc3nc4ccccc4[nH]3)o2)C1=O,i,6*,i,0.04,-3,i
O=C1C(Cl)=C(N2CCC(C(=O)O)CC2)C(=O)c2ccccc21,i,6*,i,-0.09,-20,i
Cc1ccc(NC(=S)N(CCCN2CCCC2)Cc2cccn2Cc2ccc(Cl)cc2)cc1Cl,i,7*,i,0.5,-12,i
COCC1CCCCN1C(=O)c1cc(COc2ccc3ncccc3c2)on1 (centres undefined),i,i,i,-0.65,-14,i
Cc1ccc(-c2nc3cccnc3o2)cc1NC(=O)COc1ccc(C(C)(C)C)cc1,i,9*,i,0,-6,i
Cc1ccc(-c2[nH]nc3c2C(c2cccnc2)C(C#N)=C(N)O3)cc1 (centres undefined),i,i,i,0.61,5.0*,i
Oc1ccccc1Oc1c(F)c(F)nc(N2CCCC2)c1F,i,i,i,-1.8,-13,i

# Screens (PubChem BioAssay)
